SUMO HTRF inh: inhibitors of human SUMOylation (UBC9); P63279; HTRF SUMOylation assay, SAE1/SAE2 + UBC9, in vitro; inhibition, % at 35 µM; actives 0.36% (n = 290,000); AID 2006; in the data active = inhibition above about 50%, passing the limit was not always enough
T cell modulator: T cell immune modulation candidate; AID 2052; actives 0.068% (n = 330,000); response (vesicle binding), % at 7 µM; 2C CD8+ T cell-vesicle binding, flow cytometry; active compounds read low;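 active = response, share of CD8 T cells binding vesicles, and their 90th percentile fluorescence all below set limits, cut at about 80% in these data, passing the limit was not always enough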;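 note: values below 100% mean blocked vesicle binding to the CD8+ T cells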
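Material: 2C TCR transgenic mouse naive CD8+ T cells, MACS-purified. Also added: QL9-charged Drosophila Ld/ICAM-1/B7-1 vesicles. Timing: binding 1.5 h at 37 °C. Measured by: high-throughput flow cytometry with anti-B7-1 and anti-CD8 staining. Read-out: percent CD8+ FL2 mean versus row control. Controls: Unloaded micro-vesicles (low), QL9 vesicles with 0.7% DMSO (high).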
VIM-2 inhibitor: blocks Pseudomonas aeruginosa VIM-2 metallo-beta-lactamase; purified VIM-2, nitrocefin hydrolysis, epi-absorbance fluorescence; inhibition, % at 5.6 µM; actives 0.89% (n = 290,000); AID 1527;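 active = inhibition above the mean of all tested compounds plus 3 SD, cutoff set per screening run, cut at about 7.5% in these data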;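 note: red hydrolysis product quenches plate fluorescence so inhibitors raise well fluorescence; 0% = enzyme with DMSO and 100% = DMSO without enzyme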
IMP-1 inhibitor: inhibitors of Pseudomonas aeruginosa IMP-1 metallo-beta-lactamase. purified IMP-1, nitrocefin hydrolysis, epi-absorbance fluorescence. inhibition, % at 5.6 µM. actives 0.45% (n = 290,000);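 active = inhibition above the mean plus 3 SD of all compounds in the same screening run, cut at about 4.5% in these data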;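 note: 0% = IMP-1 with DMSO and 100% = DMSO wells lacking enzyme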
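Assay system: purified IMP-1; Quantity: IMP-1 0.2 nM before substrate addition; Medium: HEPES buffer pH 7.1 with ZnSO4 and Brij 35; Incubation: 15 min enzyme–compound preincubation, then 25 min nitrocefin reaction, 25 °C; Signal: fluorescence quenching readout, ex 480/em 530 nm; Controls: DMSO with and without IMP-1; Repeats: singlicate testing.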
p-CIP stab down: lowers stability of the mouse p/CIP coactivator protein | AID 1984 | actives 0.01% (n = 290,000) | F442A p/CIP-EGFP cells, EGFP fluorescence, 16 h | decrease of EGFP signal, % at 10 µM;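 active = EGFP signal decrease of at least 30% at 10 µM or well 3 SD below plate mean, unless failing retest; inactive = the rest, including hits failing retest or dose response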
Target sequence (Q05BA5 1-1403): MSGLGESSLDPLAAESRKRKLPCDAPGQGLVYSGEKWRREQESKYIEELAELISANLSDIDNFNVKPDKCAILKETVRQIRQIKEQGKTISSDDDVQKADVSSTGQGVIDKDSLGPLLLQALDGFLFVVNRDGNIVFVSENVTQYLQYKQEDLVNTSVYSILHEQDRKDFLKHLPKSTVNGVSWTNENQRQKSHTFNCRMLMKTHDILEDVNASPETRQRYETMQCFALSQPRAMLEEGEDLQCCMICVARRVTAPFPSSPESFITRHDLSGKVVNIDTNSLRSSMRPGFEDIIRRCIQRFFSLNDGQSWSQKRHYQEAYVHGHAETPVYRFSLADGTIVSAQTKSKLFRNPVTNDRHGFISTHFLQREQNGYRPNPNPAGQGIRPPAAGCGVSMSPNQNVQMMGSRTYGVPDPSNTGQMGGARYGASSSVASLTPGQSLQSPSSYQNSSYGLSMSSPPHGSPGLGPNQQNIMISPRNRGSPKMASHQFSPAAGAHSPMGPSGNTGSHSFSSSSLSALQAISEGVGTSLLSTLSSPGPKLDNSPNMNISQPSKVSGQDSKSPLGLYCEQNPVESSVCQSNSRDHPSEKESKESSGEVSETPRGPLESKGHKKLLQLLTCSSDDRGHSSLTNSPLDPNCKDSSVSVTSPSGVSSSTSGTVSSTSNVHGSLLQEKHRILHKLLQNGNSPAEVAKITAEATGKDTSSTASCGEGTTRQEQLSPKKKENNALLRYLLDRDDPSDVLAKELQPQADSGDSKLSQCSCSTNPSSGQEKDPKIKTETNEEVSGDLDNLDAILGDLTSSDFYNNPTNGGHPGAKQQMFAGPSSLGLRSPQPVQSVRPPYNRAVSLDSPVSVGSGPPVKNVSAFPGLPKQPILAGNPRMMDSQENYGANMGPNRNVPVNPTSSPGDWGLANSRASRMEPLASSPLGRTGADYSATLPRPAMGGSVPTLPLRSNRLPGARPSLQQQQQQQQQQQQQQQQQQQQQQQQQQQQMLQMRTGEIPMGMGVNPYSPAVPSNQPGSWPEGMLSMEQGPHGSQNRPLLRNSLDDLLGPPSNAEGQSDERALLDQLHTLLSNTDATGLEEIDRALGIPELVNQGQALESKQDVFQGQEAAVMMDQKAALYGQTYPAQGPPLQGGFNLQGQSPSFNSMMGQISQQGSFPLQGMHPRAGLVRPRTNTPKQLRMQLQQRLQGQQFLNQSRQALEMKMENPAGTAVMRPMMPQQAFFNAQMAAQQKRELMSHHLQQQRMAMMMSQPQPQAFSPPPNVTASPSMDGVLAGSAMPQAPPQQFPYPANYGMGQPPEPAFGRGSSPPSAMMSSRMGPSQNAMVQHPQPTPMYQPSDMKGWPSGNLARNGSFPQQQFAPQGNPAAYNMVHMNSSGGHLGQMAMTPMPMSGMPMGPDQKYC
CTSL1 counter: blocks F. hepatica cathepsin L1 in PFM18AAP counter-screen; actives 0.49% (n = 300,000); inhibition, % at 5.96 µM; recombinant F. hepatica cathepsin L1, Z-Leu-Arg-MCA fluorescence;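 active = inhibition above the mean of all tested compounds plus 3 SD, set per screening campaign, cut at about 17% in these data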;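 note: 0% = plate median of test compound wells and 100% = 1 µM Z-Phe-Ala-diazomethylketone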
Numbers without * were called inactive; i = inactive; x = no result shown. The list is not random: actives were taken first. Their share in the collection is about 1.9%.

SMILES	SUMO HTRF inh	T cell modulator	VIM-2 inhibitor	IMP-1 inhibitor	p-CIP stab down	CTSL1 counter
CCOc1ccc(NC2=C(OC)C(=O)c3ccccc3C2=O)cc1	56.6*	240.8	0.6	0.5	-18.7	-3.5
CN(C)c1ccc(/C=N/N(CCC#N)C2=NS(=O)(=O)c3ccccc32)cc1	12.9	109.8	9.1*	-2.4	-10.1	1.1
COc1cc2c(cc1OC)C(c1ccccc1)N(C(=O)CCl)CC2 (stereo not given)	7.7	60.1	-0.7	-2.0	6.2	30.7*
Cc1cc(NC(=O)Cc2cccs2)no1	16.6	284.3	-3.3	6.8*	-2.7	-7.8
CN(CC(=O)Nc1ccccc1Cl)C(=O)Cn1nnc(-c2ccc(F)cc2)n1	x	562.1	x	x	x	-2.4
COc1ccc(CN2C(=O)/C(=C/c3ccncc3)SC2=S)cc1	1.1	275.8	-1.3	0.0	-11.0	7.7
O=C(O)C1C2CCC(CC2)C1C(=O)N1CCN(Cc2ccc(F)cc2)CC1 (stereo not given)	-6.9	253.5	-0.1	15.2*	1.8	-1.9
N#CC1=C(N)OC2=C(CC/C2=C\c2ccccc2)C1c1ccccc1 (stereo not given)	8.4	239.3	-2.3	5.2*	-57.0	2.4
CCC(=O)NC(c1ccc(Cl)cc1Cl)c1ccc2cccnc2c1O (stereo not given)	50.1*	379.9	-2.6	-2.2	-65.1	2.7
CC(C)(C)CC(=O)Nc1ccc(S(=O)(=O)NC2=NCCCCC2)cc1	x	192.3	x	x	x	x
S=c1nc(-c2sccc2OCc2ccc(Cl)cc2Cl)[nH][nH]1	-6.0	299.1	-2.2	-3.4	-13.4	1.7
COCCNC(=O)c1cc2nc(-c3ccccc3)cc(C)n2n1	28.3	324.6	-0.9	-3.2	-13.4	-0.5
CC(=O)c1cccc(N2Cc3ccccc3C2=NC(=O)CCl)c1	7.5	280.8	-1.0	-1.5	22.6	77.2*
CC(C)C(=O)NC(c1ccc(Cl)cc1Cl)c1ccc2cccnc2c1O (stereo not given)	76.6*	92.2	0.9	-7.0	3.9	-0.7
O=C(COc1ccc2c3c(c(=O)oc2c1)CCCC3)NCCN1CCOCC1	x	478.5	12.1*	-2.3	-6.7	2.9
O=C(O)C1CCN(C(=O)Cc2ccccc2)CC1	-4.2	896.2	-4.1	-2.7	3.9	2.3
CN1C(=O)C(CC(=O)O)S/C1=N\N=C\c1ccc(O)cc1O (stereo not given)	-7.6	354.7	-3.2	-2.7	-13.3	1.6
C=CCOCCN1C(=O)C2C(c3ccccc3)C=CC(c3ccccc3)C2C1=O (stereo not given)	7.8	194.9	-0.1	15.1*	-8.7	5.8
Nc1ccc(N2CCOCC2)c2nonc12	98.9*	211.9	-2.9	-2.0	-5.1	32.5*
C=C(C)Cn1c(=O)c2c(nc3n2CC(C)CN3Cc2ccccc2)n(C)c1=O (stereo not given)	22.4	367.1	3.5	-4.7	-10.3	5.2
Cc1cccc(OCCCC(=O)O)c1	2.3	135.5	-2.0	-1.3	-5.0	-4.1
CCC(C(=O)NN1C(=O)c2ccccc2C1=O)c1ccccc1 (stereo not given)	27.9	247.6	-1.0	-1.8	-5.6	-2.1
O=C(C[C@@H]1C/C=C\C[C@H](Cc2ccc(F)cc2)C(=O)OC[C@H]2CCCN2C1=O)N[C@H](CO)Cc1ccccc1	x	366.2	x	x	x	x
Cc1ccc(S(=O)(=O)NC2CC(C)(C)NC(C)(C)C2)cc1C	6.4	356.8	1.8	1.6	-1.1	-3.6
CCN(CC)S(=O)(=O)c1cccc(NC(=O)COC(=O)C2CC3C=CC2C3)c1 (stereo not given)	-16.8	151.7	-1.9	-3.8	-1.9	-17.5
SMILES	SUMO HTRF inh	T cell modulator	VIM-2 inhibitor	IMP-1 inhibitor	p-CIP stab down	CTSL1 counter
S=c1nc(-c2ccccc2)n(-c2ccccc2)[nH]1	4.7	178.5	9.8*	-0.1	-5.7	-5.1
COc1cc2cccc(OC)c(=O)c2c(O)c1OC	7.7	242.7	1.3	-2.4	-4.7	8.0
O=C(Nc1ccccc1Cl)c1c(F)c(F)c(F)c(F)c1F	x	560.3	-1.1	1.2	x	0.0
CC1CCN(Cc2cc(=O)oc3cc(O)c(Cl)cc23)CC1	55.2*	438.8	-1.1	-3.2	0.2	9.6
COc1cc(N)c(Cl)cc1C(=O)OCC(=O)NC(=O)NCc1ccco1	x	296.8	x	x	x	x
Cc1cc([N+](=O)[O-])nn1Cc1noc(C(=O)NCCc2ccccn2)n1	5.3	i	-3.9	-4.5	3.0	-1.2
O=C(O)C(Cc1ccccc1)n1cccc1 (stereo not given)	21.3	180.5	-2.0	-1.4	-6.1	-2.2
NC(=O)c1oc2ccccc2c1NC(=O)c1ccc(F)cc1	-1.1	610.7	-0.9	-2.1	8.8	-1.2
CC(=O)c1cccc(-c2ccc3c(=O)[nH]c(Nc4ccccc4)cc3c2)c1	x	409.5	x	x	x	85.3*
COc1ccccc1Nc1nnc(C)c(=O)[nH]1	11.3	603.8	-1.7	-0.1	0.6	-1.8
O=C(Nc1ccc(N2CCCCC2)cc1)c1cccnc1Cl	11.1	322.5	0.3	-2.6	-12.0	0.9
O=C(CCNC(=O)C1CCN(S(=O)(=O)c2ccccc2)CC1)NCc1ccccc1Cl	-8.5	574.7	-2.6	-3.5	-4.5	-1.2
CCOC(=O)c1sc(NC(=O)c2ccncc2)c(C#N)c1C	1.8	191.8	1.0	-1.2	6.7	19.5*
CC(C)(C)Cc1nnc(NS(=O)(=O)Cc2ccccc2)s1	-3.0	477.9	9.0*	-3.7	10.3	-1.6
CC/C=C\C/C=C\C/C=C\CCCCCCCC(=O)O	x	95.8	x	x	x	25.8*
C=CCN(CC=C)C(=S)Nc1ccc2nsnc2c1	87.2	202.4	1.0	-2.8	-7.9	-0.9
COc1cccc(C(C[N+](=O)[O-])c2c(C)[nH]n(-c3ccccc3)c2=O)c1 (stereo not given)	96.7*	113.0	12.1*	1.7	-6.3	101.2*
COc1ccc(N=C2NC(=O)/C(=C\C=C\c3ccco3)S2)cc1	84.8*	x	-3.4	-2.8	-3.2	x
Cc1ccc(C(=O)Oc2oc(-c3ccco3)nc2C=Nc2ccccc2)cc1	7.2	x	-1.7	-0.7	-2.1	x
CCN1CCC(NC(=O)Nc2cc(Cl)ccc2OC)CC1	5.4	184.4	0.5	-1.4	-3.8	-0.5
Cc1ccccc1NC(=O)C1c2cccc[n+]2CC(=O)N1c1c(C)cccc1C (stereo not given)	6.3	492.8	-1.4	14.2*	-4.7	1.5
CC1(c2ccccc2)NC(=O)N(CC(=O)Nc2ccccc2N2CCCC2)C1=O (stereo not given)	x	571.9	x	x	x	18.4*

Assay outcomes: PubChem BioAssay, several laboratories
